One data set concerns Rattus norvegicus. As to the kind of experiment: Natriuretic activity in Sprague-Dawley rat at 10 mg/kg via oral gavage administered 30 mins prior to void induction by loading saline measured upto 4 hrs relative to vehicle treated control. In kind it is functional. The method, boiled down: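 Acute 4 h study in Sprague-Dawley rats after oral dosing, n = 5 per group. Urine volume and sodium and potassium excretion were expressed as fold increase over vehicle-treated animals. Significance was tested versus vehicle (p < 0.05 or p < 0.01).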

Data set [1] is described as follows: Clearance in rat at 1 mg/kg, iv or 2 mg/kg, po. The class given is ADME, organism-based. Conditions: in vivo. The method, boiled down: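 Rats dosed once at 1 mg/kg IV and, separately, 2 mg/kg PO, with n = 3. Derived parameters were plasma clearance, Vdss, dose-normalized oral AUC (μM·h·kg/mg), half-life, and oral bioavailability (F%).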
Data set [2] can be described thus: Drug metabolism in dog hepatocytes assessed as oxidation at 1 uM measured at 120 mins. In kind it is ADME, cell-based, Canis lupus familiaris, Hepatocyte. Conditions: read-out: Drug metabolism.
The target in data set [3] is T1, Inward rectifier potassium channel 4 (Homo sapiens) (UniProt P48050).
T1 sequence (whole entry): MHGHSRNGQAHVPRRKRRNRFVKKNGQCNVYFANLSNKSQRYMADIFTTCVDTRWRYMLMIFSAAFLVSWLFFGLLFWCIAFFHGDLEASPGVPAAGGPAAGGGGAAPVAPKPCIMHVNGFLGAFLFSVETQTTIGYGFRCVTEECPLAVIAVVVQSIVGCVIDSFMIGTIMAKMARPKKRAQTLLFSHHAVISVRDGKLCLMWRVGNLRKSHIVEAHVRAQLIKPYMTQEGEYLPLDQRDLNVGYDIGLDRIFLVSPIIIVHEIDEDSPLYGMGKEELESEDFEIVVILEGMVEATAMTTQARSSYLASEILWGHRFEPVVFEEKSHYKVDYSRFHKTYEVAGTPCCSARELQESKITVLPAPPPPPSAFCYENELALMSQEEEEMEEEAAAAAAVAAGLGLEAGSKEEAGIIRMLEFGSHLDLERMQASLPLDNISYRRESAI
As to the kind of experiment: Inhibition of Kir2.3 (unknown origin) upto 30 uM.

The next data set concerns the target Cytochrome P450 2C9 (Homo sapiens, UniProt P11712). Kind of data set: Reversible inhibition of human CYP2C9. In kind it is ADME.

Each structure is given as a SMILES string. Calls of active or inactive are those of the source. The rule behind the calls is not given here.

Cytochrome P450 2C9, sequence (P11712 whole entry): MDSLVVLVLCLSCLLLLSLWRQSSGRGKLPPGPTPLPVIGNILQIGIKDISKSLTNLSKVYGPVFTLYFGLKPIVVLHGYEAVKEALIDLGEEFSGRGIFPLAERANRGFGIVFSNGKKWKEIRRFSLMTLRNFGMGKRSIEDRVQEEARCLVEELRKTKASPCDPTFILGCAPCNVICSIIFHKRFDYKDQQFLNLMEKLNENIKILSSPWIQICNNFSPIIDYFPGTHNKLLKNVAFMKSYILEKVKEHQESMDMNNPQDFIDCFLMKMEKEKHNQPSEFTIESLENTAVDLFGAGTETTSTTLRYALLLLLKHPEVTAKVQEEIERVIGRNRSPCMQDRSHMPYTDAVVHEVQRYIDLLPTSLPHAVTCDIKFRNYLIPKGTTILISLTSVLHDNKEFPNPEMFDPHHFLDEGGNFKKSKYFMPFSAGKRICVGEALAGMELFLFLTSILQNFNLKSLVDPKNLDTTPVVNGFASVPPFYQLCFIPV

Regarding `Cc1c([C@@H](O)CN2CCN(C[C@H](O)c3ccc4c(c3C)COC4=O)CC2)ccc2c1COC2=O` [MK-7145], the “fold change (FC)” value with Rattus norvegicus is 8.5. The compound also registered a clearance in data set [1] of 56 mL/min/kg. For the same compound, the metabolised at 2 h, 1 µM in data set [2] lay within 15 to 37%. Further, the inhibition result in data set [3] was “inactive”. Moreover, at Cytochrome P450 2C9, the IC50 (usually the concentration needed to halve the response being measured) was greater than 50 µM.
